Assay results taken from ChEMBL document CHEMBL3352313 (J Med Chem, 2014).

Legend:
[1] = Intrinsic clearance in rat liver microsomes; type: ADME; conditions: read-out: CLH
Outline: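 Microsomal intrinsic clearance, used in the well-stirred model of organ clearance, not corrected for plasma fraction unbound, to predict hepatic clearance.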

[2] = target: T1, Muscarinic acetylcholine receptor M5 (Homo sapiens, UniProt P08912); experiment: Positive allosteric modulator activity at human muscarinic acetylcholine receptor subtype 5 expressed in CHO cells by calcium mobilization assay; type: functional, cell-based
T1 sequence (P08912 whole entry): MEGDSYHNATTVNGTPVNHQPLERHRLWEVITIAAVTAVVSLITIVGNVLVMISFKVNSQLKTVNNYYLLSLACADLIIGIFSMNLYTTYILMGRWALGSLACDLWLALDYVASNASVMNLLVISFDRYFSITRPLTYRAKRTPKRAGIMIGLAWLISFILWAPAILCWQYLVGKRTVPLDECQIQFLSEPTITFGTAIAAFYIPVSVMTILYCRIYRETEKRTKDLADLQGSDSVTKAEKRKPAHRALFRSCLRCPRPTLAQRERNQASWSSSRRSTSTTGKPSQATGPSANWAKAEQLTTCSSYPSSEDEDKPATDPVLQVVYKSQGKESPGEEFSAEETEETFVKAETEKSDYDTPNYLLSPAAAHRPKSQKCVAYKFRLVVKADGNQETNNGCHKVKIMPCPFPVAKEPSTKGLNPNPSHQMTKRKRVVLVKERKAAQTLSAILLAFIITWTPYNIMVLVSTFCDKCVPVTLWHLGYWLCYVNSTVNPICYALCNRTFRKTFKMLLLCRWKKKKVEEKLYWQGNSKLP

[3] = target: T2, Muscarinic acetylcholine receptor M5 (Homo sapiens) (UniProt P08912); experiment: Positive allosteric modulator activity at human muscarinic acetylcholine receptor subtype 5 expressed in CHO cells by calcium mobilization assay relative to acetylcholine; type: functional, cell-based
T2 sequence (whole entry): T1 sequence (P08912 whole entry)

[4] = target: T2, Muscarinic acetylcholine receptor M5 (Homo sapiens); experiment: Positive allosteric modulator activity at human muscarinic acetylcholine receptor subtype 5 expressed in CHO cells assessed as fold shift in acetylcholine-induced response at 10 uM by calcium mobilization assay; type: functional, cell-based
Outline: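 In hM5 CHO cells by calcium mobilization, PAM at a fixed 10 μM or vehicle is added before an ACh concentration-response curve. Fold shift is the ratio of ACh potency without PAM to potency with PAM.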

[5] = target: T2, Muscarinic acetylcholine receptor M5 (Homo sapiens); experiment: Displacement of [3H]NMS from human muscarinic acetylcholine receptor subtype 5 expressed in CHO cell membranes assessed as radioligand binding level by scintillation counting method

Compound	EC50 ([2]; read-out: EC50)	%max [3]	other results
CC(C)(C)CN(Cc1ccccc1C(F)(F)F)C(=O)C1CCN(S(=O)(=O)c2ccc3[nH]ncc3c2)CC1	120 nM	104%	CLint scaled [1]: > 500 mL/min/kg
CCN(Cc1ccccc1)C(=O)C1CCN(S(=O)(=O)c2ccccn2)CC1	> 10000 nM	–	–
O=C(C1CCN(S(=O)(=O)c2ccc3[nH]ncc3c2)CC1)N(Cc1ccccc1C(F)(F)F)C1CCC1	1800 nM	84%	–
CCN(Cc1ccccc1)C(=O)C1CCN(S(=O)(=O)c2ccc(C(F)(F)F)nc2)CC1	> 10000 nM	–	–
CCN(Cc1ccccc1)C(=O)C1CCN(S(=O)(=O)c2c(C)noc2C)CC1	> 10000 nM	–	–
CCN(Cc1ccccc1)C(=O)C1CCN(S(=O)(=O)c2ccc3c(c2)OCO3)CC1	7400 nM	93%	–
CCN(Cc1ccccc1)C(=O)C1CCN(S(=O)(=O)c2ccc3nsnc3c2)CC1	3000 nM	81%	–
CCN(Cc1ccccc1OC)C(=O)C1CCN(S(=O)(=O)c2ccc3cn[nH]c3c2)CC1	750 nM	92%	–
CCN(Cc1cccc(C(F)(F)F)c1)C(=O)C1CCN(S(=O)(=O)c2ccc3cn[nH]c3c2)CC1	5600 nM	59%	–
CCN(Cc1ccccc1)C(=O)C1CCN(S(=O)(=O)c2ccc3c(c2)OCCO3)CC1	–	–	fold change (FC) [4]: 2.3
CCN(Cc1ccccc1)C(=O)C1CCN(S(=O)(=O)c2ccc(C)s2)CC1	> 10000 nM	64%	–
CCN(C(=O)C1CCN(S(=O)(=O)c2ccc(OC)cc2)CC1)[C@H](C)c1ccccc1	970 nM	90%	fold change (FC) [4]: 7
CCN(Cc1ccccc1)C(=O)C1CCN(S(=O)(=O)c2ccc3cccnc3c2)CC1	> 10000 nM	66%	–
O=C(C1CCN(S(=O)(=O)c2ccc3[nH]ncc3c2)CC1)N(Cc1ccccc1C(F)(F)F)CC1CC1	120 nM	102%	CLint scaled [1]: > 500 mL/min/kg
CCN(Cc1ccccc1)C(=O)C1CCN(S(=O)(=O)c2cccnc2)CC1	> 10000 nM	–	–
CCN(C(=O)C1CCN(S(=O)(=O)c2ccc3cn[nH]c3c2)CC1)[C@H](C)c1ccccc1	760 nM	87%	–
CCN(Cc1ccccc1C(F)(F)F)C(=O)C1CCN(S(=O)(=O)c2ccc3cn[nH]c3c2)CC1	480 nM	92%	fold change (FC) [4]: 7
CCN(Cc1ccccc1F)C(=O)C1CCN(S(=O)(=O)c2ccc3cn[nH]c3c2)CC1	2100 nM	84%	–
CCN(Cc1ccc(C(F)(F)F)cc1)C(=O)C1CCN(S(=O)(=O)c2ccc3cn[nH]c3c2)CC1	–	–	EC50 ([2]; cho): Not Active
CCN(Cc1cccc(OC)c1)C(=O)C1CCN(S(=O)(=O)c2ccc3cn[nH]c3c2)CC1	2600 nM	85%	–

Compound	EC50 ([2]; read-out: EC50)	%max [3]	other results
CCN(C(=O)C1CCN(S(=O)(=O)c2ccc3[nH]ncc3c2)CC1)[C@H](C)c1ccccc1	740 nM	86%	fold change (FC) [4]: 12
CCN(Cc1ccc(F)cc1)C(=O)C1CCN(S(=O)(=O)c2ccc3cn[nH]c3c2)CC1	> 10000 nM	55%	–
CCN(Cc1ccccc1)C(=O)C1CCN(S(=O)(=O)c2ccncc2)CC1	> 10000 nM	–	–
CN1[C@@H]2CC[C@H]1C[C@@H](OC(=O)C(CO)c1ccccc1)C2 (stereo partly specified)	–	–	%max [5]: 1.8%
CC(C)N(Cc1ccccc1C(F)(F)F)C(=O)C1CCN(S(=O)(=O)c2ccc3[nH]ncc3c2)CC1	> 10000 nM	54%	–
CCN(Cc1ccccc1Cl)C(=O)C1CCN(S(=O)(=O)c2ccc3cn[nH]c3c2)CC1	640 nM	93%	–
CCN(C(=O)C1CCN(S(=O)(=O)c2ccc(OC)cc2)CC1)[C@@H](C)c1ccccc1	–	–	EC50 ([2]; cho): Not Active
CCN(C(=O)C1CCN(S(=O)(=O)c2ccc3c(c2)CCO3)CC1)[C@H](C)c1ccccc1	1110 nM	88%	–
O=C(C1CCN(S(=O)(=O)c2ccc3[nH]ncc3c2)CC1)N(Cc1ccccc1C(F)(F)F)CC1CCC1	130 nM	103%	CLint scaled [1]: > 500 mL/min/kg
CCN(Cc1ccccc1)C(=O)C1CCN(S(=O)(=O)c2cccc3nsnc23)CC1	> 10000 nM	–	–
CCN(Cc1ccccc1)C(=O)C1CCN(S(=O)(=O)c2c[nH]cn2)CC1	> 10000 nM	–	–
CCN(Cc1ccccc1)C(=O)C1CCN(S(=O)(=O)c2ccccc2OC)CC1	> 10000 nM	–	–
CCN(Cc1ccccc1)C(=O)C1CCN(S(=O)(=O)c2ccc(OC)cc2)CC1	3300 nM	84%	–
O=C(C1CCN(S(=O)(=O)c2ccc3[nH]ncc3c2)CC1)N(Cc1ccccc1C(F)(F)F)C1CC1	–	–	EC50 ([2]; cho): Not Active
CCN(Cc1ccccc1)C(=O)C1CCN(S(=O)(=O)c2ccc(OC)c(OC)c2)CC1	> 10000 nM	57%	–
CCN(Cc1ccccc1Cl)C(=O)C1CCN(S(=O)(=O)c2ccc3[nH]ncc3c2)CC1	350 nM	78%	–
CCN(Cc1ccccc1)C(=O)C1CCN(S(=O)(=O)c2cccc3c2OCCO3)CC1	> 10000 nM	53%	–
O=C(C1CCN(S(=O)(=O)c2ccc3[nH]ncc3c2)CC1)N(CCF)Cc1ccccc1C(F)(F)F	1300 nM	95%	–
CCN(Cc1ccccc1C)C(=O)C1CCN(S(=O)(=O)c2ccc3cn[nH]c3c2)CC1	870 nM	103%	–
O=C(C1CCN(S(=O)(=O)c2ccc3[nH]ncc3c2)CC1)N(CCO)Cc1ccccc1C(F)(F)F	> 10000 nM	60%	–

The next lines start with results.

EC50 ([2]; read-out: EC50)	%max [3]	Compound	other results
870 nM	78%	CCN(Cc1cccc(C)c1)C(=O)C1CCN(S(=O)(=O)c2ccc3cn[nH]c3c2)CC1	–
1700 nM	86%	CCN(Cc1ccccc1)C(=O)C1CCN(S(=O)(=O)c2ccc3cn[nH]c3c2)CC1	fold change (FC) [4]: 4.8
730 nM	97%	CCN(C(=O)C1CCN(S(=O)(=O)c2ccc3c(c2)CCC3)CC1)[C@H](C)c1ccccc1	–
930 nM	80%	CCN(C(=O)C1CCN(S(=O)(=O)c2ccc3occc3c2)CC1)[C@H](C)c1ccccc1	–
1600 nM	86%	CCN(Cc1ccccc1)C(=O)C1CCN(S(=O)(=O)c2ccc3[nH]ncc3c2)CC1	fold change (FC) [4]: 5.4
1500 nM	89%	CCN(Cc1cccc(F)c1)C(=O)C1CCN(S(=O)(=O)c2ccc3cn[nH]c3c2)CC1	–
1800 nM	79%	C=CCN(Cc1ccccc1C(F)(F)F)C(=O)C1CCN(S(=O)(=O)c2ccc3[nH]ncc3c2)CC1	–
150 nM	100%	CCC(C)N(Cc1ccccc1C(F)(F)F)C(=O)C1CCN(S(=O)(=O)c2ccc3[nH]ncc3c2)CC1 (stereo unspecified)	–
3100 nM	77%	CCN(Cc1ccccc1)C(=O)C1CCN(S(=O)(=O)c2cccc(OC)c2)CC1	–
1600 nM	77%	CCN(Cc1cccc(Cl)c1)C(=O)C1CCN(S(=O)(=O)c2ccc3cn[nH]c3c2)CC1	–
160 nM	94%	CCCN(Cc1ccccc1C(F)(F)F)C(=O)C1CCN(S(=O)(=O)c2ccc3[nH]ncc3c2)CC1	–
6200 nM	69%	CCN(Cc1ccccc1)C(=O)C1CCN(S(=O)(=O)c2ccccc2)CC1	–
2400 nM	80%	CCN(Cc1ccccc1)C(=O)C1CCN(S(=O)(=O)c2ccc3occc3c2)CC1	–
